According to publication PMC2532710 (Nucleic Acids Research, 2008):
“Also recorded” adds a separate entry of the source.

Tests used:
[1] = test system: HJ-4AP1; test: 2-AP fluorescence titration of additional peptides, HJ-4AP1; type: binding; conditions: for 2-AP quenching / interaction with 4AP1 in HJ: 0.2 μM substrate, pH 7.8, 100 mM NaCl, 1.6% DMSO, peptide dimer 0.05-6.4 μM
How it was run: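 Test peptides (C-terminal amides, dissolved in DMSO) titrated as dimers at 0.05, 0.2, 0.8, 3.2 and 6.4 μM into 0.2 μM 2-AP-labelled HJ in 20 mM Tris-HCl pH 7.8, 100 mM NaCl, 1 mM EDTA, 1.6% DMSO at 24°C. Equilibrated ≥3 min with stirring. Excitation 315 nm, emission 365–375 nm. Adenine-substituted junction spectrum subtracted.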

[2] = test system: Cre/HJ complex; conditions: cited from earlier work
[3] = test system: protein-free HJ DNA; test: peptide/RecG band shift assay on HJ; type: binding; conditions: data not shown
[4] = test system: replication fork substrate; test: 2-AP fluorescence quenching, replication fork; type: binding; conditions: 2-AP fluorescence-based solution assay
How it was run: (§1)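 Substrates were annealed from oligos (boiled 5 min, slow-cooled), gel-purified on native 12% PAGE and quantified spectrophotometrically. After ≥10 min equilibration, emission was read at 330–430 nm (excitation 315 nm). Adenine-substituted spectra were subtracted, and fold decrease at 370 nm was taken versus no peptide.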

[5] = test system: protein-free HJ DNA; conditions: cited from earlier work
[6] = test system: human RAD54 protein; conditions: cited from earlier work
[7] = test system: RecG helicase; conditions: cited from earlier work
[8] = test system: replication fork substrates; conditions: ref K. Kepple, Ph.D. Thesis, 2006; cited from earlier work
[9] = test system: HJ substrate; test: 2-AP fluorescence quenching, HJ substrate; type: binding; conditions: center of both HJ and replication forks
How it was run: as §1

[10] = test system: RuvABC complex; conditions: cited from earlier work
[11] = test system: HJ substrate; test: dissociation from HJ; type: binding
[12] = test system: flayed duplex DNA; conditions: cited from earlier work
[13] = test system: central thymine bases of HJ; conditions: bound to HJ; cited from earlier work
[14] = biological target: T1, (WRWYCR)2 (synthetic); test: 2-AP fluorescence quenching
T1 chain: WRWYCR

[15] = biological target: T1, (WRWYCR)2; test: 2-AP fluorescence quenching
[16] = biological target: T2, WKHYNY (synthetic); test: 2-AP fluorescence quenching
T2 chain: WKHYNY

[17] = biological target: T3, (KWWCRW)2 (synthetic); test: 2-AP fluorescence quenching
T3 chain: KWWCRW

[18] = biological target: T1, (WRWYCR)2; test: EMSA
[19] = biological target: T4, RecG (Escherichia coli, UniProt P24230 1-693); test: EMSA
T4 sequence: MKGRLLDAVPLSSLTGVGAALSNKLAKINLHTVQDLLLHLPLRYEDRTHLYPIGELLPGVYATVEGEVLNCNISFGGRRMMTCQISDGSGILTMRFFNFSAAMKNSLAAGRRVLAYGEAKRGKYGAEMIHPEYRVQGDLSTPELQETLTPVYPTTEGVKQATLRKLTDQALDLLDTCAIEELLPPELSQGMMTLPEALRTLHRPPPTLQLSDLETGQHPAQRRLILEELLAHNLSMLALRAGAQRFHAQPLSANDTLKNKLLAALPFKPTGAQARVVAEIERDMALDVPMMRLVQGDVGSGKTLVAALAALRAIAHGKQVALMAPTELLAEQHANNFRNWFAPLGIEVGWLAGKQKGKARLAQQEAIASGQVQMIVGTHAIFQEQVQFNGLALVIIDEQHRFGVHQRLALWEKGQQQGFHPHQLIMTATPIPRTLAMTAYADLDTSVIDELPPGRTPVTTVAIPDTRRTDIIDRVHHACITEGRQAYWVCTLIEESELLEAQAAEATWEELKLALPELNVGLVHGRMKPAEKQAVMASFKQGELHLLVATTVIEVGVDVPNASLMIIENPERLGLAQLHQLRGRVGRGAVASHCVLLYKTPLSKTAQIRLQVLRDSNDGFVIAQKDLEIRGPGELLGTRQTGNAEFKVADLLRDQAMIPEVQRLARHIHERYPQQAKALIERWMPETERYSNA

WKHYNY
2-AP quenching / interaction with 4AP1 in HJ [1]: does not interact; also recorded: almost no quenching
2-AP quenching ([1]; up to 32-fold excess of peptide dimer (6.4 μM)): little if any effect
quenching effect on 2-AP with Cre/HJ complex [2]: concentration-dependent quenching effect on 2-AP
binding to protein-free HJ ([3]; gel shift assays): has not been detected; also recorded: does not bind protein-free junctions

KWWCRW
binding to replication fork-like substrates [4]: bind to replication fork-like substrates

WRWYCR
binding to replication fork-like substrates [4]: bind to replication fork-like substrates

(KWWCRW)2 (disulfide)
2-AP quenching / interaction with 4AP1 in HJ [1]: interacts with 4AP1 in the HJ substrate
binding to free HJ DNA [5]: bind specifically to free HJ DNA
potency relative to (WRWYCR)2 ([5]; data not shown): nearly as potent as (WRWYCR)2
binding to protein-free junctions ([5]; gel shift and footprinting assays, data not shown): binds to protein-free junctions
inhibition of D-loop unwinding activity [6]: inhibit the D-loop unwinding activity
inhibition of unwinding of branched DNA substrates by RecG [7]: inhibit unwinding of branched DNA substrates
binding to replication forks by band shift [8]: unable to detect binding
quenching of 2-AP in the center of HJ and replication forks [9]: quench the fluorescence of 2-AP bases
inhibition of HJ resolution by RuvABC [10]: inhibit
IC50 ([10]; read-out: IC50, RuvABC): ~50 nM

B1: RecG: monomeric RecG helicase of Escherichia coli (protein, UniProt P24230 1-693, looked up)
ATP-dependent DNA helicase …: T4 sequence
time for half of bound RecG to dissociate ([11]; 0.02 μM RecG, 1 nM labeled HJ, 0.2 μM unlabeled HJ, 4°C): 25 min
dissociation faster than peptide complex ([11]; RecG/HJ vs (WRWYCR)2/HJ): ~2 X
Kd of RecG by gel mobility shift relative to peptide ([3]; 50 ng nonspecific dsDNA): very similar
fold lower affinity for flayed DNA than HJ [12]: ≤ 100 fold
increase in KMnO4 sensitivity of central thymine bases [13]: ~2 fold

B2: Fork-4AP2 (complete fork) (structured_DNA)
DNA 1: CGCGGTACGGCCGGAAGCCTGGTTTACAATGCAAGCTTGACTGGCAGCCC
DNA 2: GCGTCGAGTCGGCTGCAGAGGTATAAAACCAGGCTTCCGGCCGTACCGCG
DNA 3: GGGCTGCCAGTCAAGCTTGCATTGT
DNA 4: TATACCTCTGCAGCCGACTCGACGC
modifications: one A of strand 4 is 2-aminopurine (AP2; underline lost)
binding signal [14]: 2 fold quenching (max)
Kd [15]: 63.5 ± 12 nM

GCGTCGAGTCGGCTGCAGAGGTATAAAACCAGGCTTCCGGCCGTACCGCG (ssDNA, one A is 2-aminopurine (AP2; underline lost)) [Oligo (strand 4 AP2)]
Kd [15]: 731 ± 134 nM

B3: Lag-4AP2 (lagging strand fork) (structured_DNA)
DNA 1: B2 DNA 1
DNA 2: B2 DNA 2
DNA 3: TATACCTCTGCAGCCGACTCGACGC
modifications: one A of strand 4 is 2-aminopurine (AP2; underline lost)
Kd [15]: 79.2 ± 17.3 nM

B4: HJ-4AP2 (structured_DNA)
DNA 1: B2 DNA 1
DNA 2: GGGCTGCCAGTCAAGCTTGCATTGTTGGAGGTACTGTTAGGAATTCTCCAAGTGACTCGG
DNA 3: CCGAGTCACTTGGAGAATTCCTAACAGTACCTCCATATACCTCTGCAGCCGACTCGACGC
DNA 4: B2 DNA 2
modifications: one A near junction center of strand 4 is 2-aminopurine (AP2; underline lost)
Kd [15]: 14.3 ± 3.2 nM

B5: Lead-4AP2 (leading strand fork) (structured_DNA)
DNA 1: B2 DNA 1
DNA 2: B2 DNA 2
DNA 3: GGGCTGCCAGTCAAGCTTGCATTGT
modifications: one A of strand 4 is 2-aminopurine (AP2; underline lost)
Kd [15]: 132 ± 32.8 nM

B6: Flayed-4AP2 (structured_DNA)
DNA 1: B2 DNA 1
DNA 2: B2 DNA 2
modifications: one A of strand 4 is 2-aminopurine (AP2; underline lost)
Kd [15]: 628 ± 107 nM

B7: HJ-4AP1 (structured_DNA)
DNA 1: B2 DNA 1
DNA 2: B4 DNA 2
DNA 3: B4 DNA 3
DNA 4: B2 DNA 2
modifications: one A of strand 4 is 2-aminopurine (AP1; underline lost)
binding result [16]: no binding
binding result [17]: binds

B8: HJ (oligos 1-4) (structured_DNA)
DNA 1: CGCGGTACGGCCGGAAGCCTGCTTTTTTATACAAGCTTAACTCCC
DNA 2: GGGAGTTAAGCTTGTATAAATGAGGTACTGTTAGGAATTCTCCAAGTGACTACGG
DNA 3: CCGTAGTCACTTGGAGAATTCCTAACAGTACCTCATTTATACCTGCAGCCGACGC
DNA 4: GCGTCGGCTGCAGGTATAAAAAAGCAGGCTTCCGGCCGTACCGCG
Kd [18]: 12.5 nM
binding result [19]: binds
